# Experimental data: ChEMBL document CHEMBL1212930, “The hoiamides, structurally intriguing neurotoxic lipopeptides from Papua New Guinea marine cyanobacteria” (J Nat Prod, 2010); call rule not given here
# How the values were obtained:
# [1] = Inhibition of calcium channel in mouse neocortical neurons assessed as inhibition of intracellular calcium oscilations; type: cell-based
# Outline: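 Primary neocortical neurons from embryonic day 16 Swiss-Webster mice, used at 12–13 DIV. Loaded 1 h with 4 μM fluo-3 plus 0.04% pluronic F-127 in Locke's buffer (pH 7.4), washed four times. Excitation 485 nm, emission 535 nm, read every 1.5 s; 60 s baseline, then compound added as a 4× solution. IC50 given with 95% CI.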
# NCI-H460 = assay: Cytotoxicity against human H460 cells; type: functional, cell-based
# [2] = Activation of voltage-gated sodium channel in mouse Neuro-2a cells assessed as intracellular sodium influx; settings: N2a
# [3] = Activation of voltage-gated sodium channel in mouse neocortical neuron assessed as intracellular sodium influx
# [4] = Cytotoxicity against mouse Neuro2a cells; type: functional, cell-based, N2a
# [5] = Homo sapiens, NCI-H460, read-out: IC50
IC50 [2],SMILES,"IC50 ([1]; Mus musculus, read-out: IC50)",IC50 (NCI-H460; nci-h460),"EC50 ([3]; Mus musculus, read-out: EC50)",IC50 [1],IC50 ([4]; n2a),EC50 [3],IC50 (NCI-H460; [5]),"IC50 ([4]; Mus musculus, N2a, read-out: IC50)"
3400 nM,CCC[C@@H](C)[C@H](OC(=O)c1ccc(Br)cc1)[C@H](C)[C@H]1OC(=O)[C@H]([C@@H](C)O)NC(=O)[C@H](C(C)C)OC(=O)[C@H](C)[C@H](O)[C@H]([C@@H](C)CC)NC(=O)[C@@]2(C)CSC(=N2)[C@@]2(C)CSC(=N2)c2csc(n2)C[C@H](OC)[C@@H]1C,87.3 nM,Not Active,9300 nM,–,–,–,–,–
–,CCC[C@@H](C)[C@H](OC(C)=O)[C@H](C)[C@H]1OC(=O)[C@H]([C@@H](C)OC(C)=O)NC(=O)[C@H](C(C)C)OC(=O)[C@H](C)[C@H](OC(C)=O)[C@H]([C@@H](C)CC)NC(=O)[C@@]2(C)CSC(=N2)[C@@]2(C)CSC(=N2)c2csc(n2)C[C@H](OC)[C@@H]1C,–,Not Active,–,Not Active,Not Active,Not Active,–,–
–,CCC[C@@H](C)[C@H](O)[C@H](C)[C@H]1OC(=O)[C@H]([C@@H](C)O)NC(=O)[C@H](C(C)C)OC(=O)[C@H](C)[C@H](O)[C@H]([C@@H](C)CC)NC(=O)[C@@]2(C)CSC(=N2)[C@@]2(C)CSC(=N2)c2csc(n2)C[C@H](OC)[C@@H]1C [HOIAMIDE A],45.6 nM,–,1700 nM,–,–,–,11200 nM,2100 nM
–,CCC[C@@H](C)[C@H](O)[C@H](C)[C@H]1OC(=O)[C@H]([C@@H](C)O)NC(=O)[C@H]([C@@H](C)CC)OC(=O)[C@H](C)[C@H](O)[C@H]([C@@H](C)CC)NC(=O)[C@@]2(C)CSC(=N2)[C@@]2(C)CSC(=N2)c2csc(n2)C[C@H](OC)[C@@H]1C [HOIAMIDE B],79.8 nM,–,3900 nM,–,Not Active,–,8300 nM,–
–,CCC[C@@H](C)[C@H](O)[C@H](C)[C@@H](O)[C@@H](C)[C@H](Cc1nc(C2=N[C@@](C)(C3=N[C@@](C)(C(=O)N[C@H]([C@@H](O)[C@@H](C)C(=O)OCC)[C@@H](C)CC)CS3)CS2)cs1)OC [HOIAMIDE C],–,Not Active,–,Not Active,Not Active,Not Active,–,–
